An excerpt weighted towards active compounds, which were near 3.8% of everything screened.
CHO parental Ca = signal in parental CHO cells, OX1R antagonist counter-screen; parental CHO-K1, ATP-induced calcium, Fluo-8 fluorescence; inhibition, % at 5.6 µM; 330,000 compounds, 0.63% hits;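 active means inhibition above that plate's mean sample inhibition plus 3 SD, cut at about 26% in these data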;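 further: 0% = ATP-challenged DMSO wells and 100% = DMSO wells without ATP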
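Material – parental CHO cells · Reagent – ATP stimulus · Compound – single nominal dose of 5.6 µM per compound · Detection – Fluo-8 fluorescence · Read-out basis – percent inhibition of calcium signal · Controls – ATP-challenged DMSO wells low, unchallenged DMSO wells high · Repeats – no replicates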
OX1R antag-1 = OX1R (human) antagonism; OX1R-expressing cells, FRET antagonist read-out; inhibition, % at 6.6 µM; 330,000 compounds, 1.8% hits; in the data active means inhibition mostly above about 38%, no sharp cut-off; inactive means mostly below about 40%;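 further: 0% = agonist challenge alone and 100% = reference antagonist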
OX1R antag-2 = human HCRTR1 antagonism; O43613; CHO/OX1R cells, Fluo-8 calcium fluorescence, orexin A; inhibition, % at 5 µM; 330,000 compounds, 0.43% hits; AID 434989;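 active means inhibition above its plate's threshold, mean inhibition of all tested compounds on the plate plus 3 SD, cut at about 37% in these data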;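 further: 0% = orexin A challenge wells and 100% = SB-334867-A antagonist wells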
MPTP inh = blocks calcium-induced mitochondrial swelling; isolated mouse mitochondria, Ca2+ swelling absorbance, 30 min; inhibition, % at 10 µM; 360,000 compounds, 1.4% hits; AID 602449;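 active means inhibition of 50% or more, scaled per plate between neutral and stimulator controls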;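 further: 0% = DMSO wells given calcium and 100% = 1 mM EGTA wells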
GPR7 antagonist = human neuropeptides B/W receptor 1 antagonism | P48145 | GPR7-expressing cells, fluorescence antagonist assay | inhibition, % at 4.4 µM | 290,000 compounds, 1.1% hits | AID 1861; in the data active means inhibition above about 16%, passing the limit was not always enough;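 further: cells stimulated with the agonist NPW; 0% = agonist with vehicle and 100% = vehicle without agonist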
Target sequence (P48145 whole entry, looked up): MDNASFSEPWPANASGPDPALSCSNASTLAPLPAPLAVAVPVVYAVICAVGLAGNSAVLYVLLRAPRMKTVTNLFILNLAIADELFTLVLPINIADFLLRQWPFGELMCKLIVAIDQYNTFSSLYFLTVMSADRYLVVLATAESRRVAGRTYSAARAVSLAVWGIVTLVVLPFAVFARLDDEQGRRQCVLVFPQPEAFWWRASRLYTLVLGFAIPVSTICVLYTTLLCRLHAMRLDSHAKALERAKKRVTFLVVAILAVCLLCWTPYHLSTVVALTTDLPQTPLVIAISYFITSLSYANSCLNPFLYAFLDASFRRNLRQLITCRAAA
GPR7 antag conf = human GPR7 antagonism, confirmation assay | shares compounds with GPR7 antagonist | GPR7-expressing cells, calcium fluorescence antagonist mode | inhibition, % at 4.4 µM | 2,400 compounds, 52% hits; in the data active means inhibition above about 24%;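 further: stimulated with the GPR7 agonist NPW; 0% = agonist plus vehicle and 100% = vehicle alone without agonist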
MCHR1 antag = antagonizes human MCHR1, a GPR7 antagonist counter-screen; shares compounds with GPR7 antagonist; MCHR1-expressing cells, fluorescence antagonist assay; inhibition, % at 4.4 µM; 2,400 compounds, 62% hits; AID 2148; in the data active means inhibition above about 22%;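 further: 0% = vehicle with agonist and 100% = vehicle without agonist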
Starred values were filed as active, the others as inactive.

Screening COC(=O)c1c(NC(=O)CN2CCCC(C)C2)c2c(C)cccc2n1C (configuration not stated) returned CHO parental Ca -18.3, OX1R antag-1 2.7, OX1R antag-2 -22.2, MPTP inh -1.6, GPR7 antagonist 25.9*, GPR7 antag conf 14.1 and MCHR1 antag 27.1*.
For O=C1c2cccc3cccc(c23)C(=O)N1CC1CCCO1 (configuration not stated) the results were CHO parental Ca -12.7, OX1R antag-1 18.8, OX1R antag-2 -16.5, MPTP inh -0.8 and GPR7 antagonist -8.1.
`COc1ccc(NS(=O)(=O)c2ccc(O)c(NS(=O)(=O)c3ccc(NC(C)=O)cc3)c2)cc1` gave CHO parental Ca -7.3, OX1R antag-1 5.7, OX1R antag-2 -11.3 and MPTP inh -0.9.
`c1ccc(Nc2nnc(-c3cccnc3)s2)cc1` gave CHO parental Ca 11.1, OX1R antag-1 3.0, OX1R antag-2 -19.9, MPTP inh -0.5, GPR7 antagonist 41.1*, GPR7 antag conf -0.9 and MCHR1 antag 13.8.
Screening O=C(CSc1nnc(CNC(=O)c2ccc(F)cc2)o1)NCc1ccc2c(c1)OCO2 returned CHO parental Ca -19.1, OX1R antag-1 20.8, OX1R antag-2 -6.8, MPTP inh -0.5 and GPR7 antagonist 11.9.
`O=C(COc1ccc(Cl)cc1)Nc1ccc2c(c1)C(=O)NC2=O` gave CHO parental Ca 17.5, OX1R antag-1 37.6, OX1R antag-2 21.0, MPTP inh 1.5, GPR7 antagonist 32.6*, GPR7 antag conf 23.8* and MCHR1 antag 26.8*.
`CCC1CCCCN1S(=O)(=O)c1ccc(NC(=O)c2nc(S(C)(=O)=O)ncc2Cl)cc1` (configuration not stated) gave CHO parental Ca 55.0*, OX1R antag-1 52.8*, OX1R antag-2 52.9*, MPTP inh -3.7, GPR7 antagonist 74.2*, GPR7 antag conf 90.4* and MCHR1 antag 101.0*.
`CC1Cc2cc(S(=O)(=O)N3CCCC(C(=O)N4CCCCC4)C3)ccc2N1C(=O)C1CC1` (configuration not stated) gave CHO parental Ca -28.4, OX1R antag-1 5.6, OX1R antag-2 -14.7, MPTP inh 1.2, GPR7 antagonist 27.9*, GPR7 antag conf 19.9 and MCHR1 antag 24.0*.
`C=CCNc1oc(COc2ccc(C)cc2)nc1C#N` gave CHO parental Ca -10.4, OX1R antag-1 17.1, OX1R antag-2 -1.5, MPTP inh -1.3, GPR7 antagonist 24.2*, GPR7 antag conf 6.6 and MCHR1 antag 16.7.
Screening Cc1ccc(C(=O)Nc2ccc(S(=O)(=O)N3CCN(C)CC3)cc2)cc1 returned CHO parental Ca -13.5, OX1R antag-1 11.8, OX1R antag-2 -24.4, MPTP inh 0.2, GPR7 antagonist 45.0*, GPR7 antag conf 0.0 and MCHR1 antag 4.7.
CCOc1cc(/C=C2/COc3ccccc3C2=O)ccc1OCC(=O)N(C)C was read as MPTP inh -2.4, GPR7 antagonist 23.6*, GPR7 antag conf 4.7 and MCHR1 antag 21.4*.
`CCCCCCCCCCOC(=O)Cn1c(COc2cccc(C)c2)[n+](C)c2ccccc21` gave CHO parental Ca 65.3*, OX1R antag-1 16.6, OX1R antag-2 74.9*, MPTP inh 4.3, GPR7 antagonist 45.2*, GPR7 antag conf 67.7* and MCHR1 antag 85.3*.
N#Cc1nc(COc2ccc(-c3ccccc3)cc2)oc1NCCCN1CCOCC1 was read as CHO parental Ca 5.4, OX1R antag-1 12.3, OX1R antag-2 -2.4, MPTP inh 1.4, GPR7 antagonist 23.8*, GPR7 antag conf 41.0* and MCHR1 antag 56.1*.
Screening CC1(C(=O)Nc2ccc3nc[nH]c3c2)CCN1C(=O)C1(c2ccccc2)CCCC1 (configuration not stated) returned MPTP inh 1.4.
Screening CCCCCCCCCCOC(=O)Cn1c(COc2ccccc2C)[n+](C)c2ccccc21 returned CHO parental Ca 43.2*, OX1R antag-1 -0.3, OX1R antag-2 53.1*, MPTP inh 24.0, GPR7 antagonist 27.9*, GPR7 antag conf 83.4* and MCHR1 antag 87.5*.
Screening Cc1ccccc1NC(=O)c1cc2ccccc2o1 returned CHO parental Ca -7.7, OX1R antag-1 -4.9, OX1R antag-2 -16.2, MPTP inh -0.8 and GPR7 antagonist -10.6.
CCCn1c(C)cc(C(=O)COC(=O)c2ccc[nH]c2=O)c1C was read as CHO parental Ca 0.1, OX1R antag-1 -1.7, OX1R antag-2 -13.1, MPTP inh 0.5 and GPR7 antagonist -5.0.
`Cc1nnc(SCCC(=O)Nc2ccc(F)cc2)s1` gave CHO parental Ca -4.8, OX1R antag-1 21.2, OX1R antag-2 -0.1, MPTP inh -1.3 and GPR7 antagonist -1.8.
Screening COc1ccc(S(=O)(=O)Nc2ncccc2C)c2ccccc12 returned CHO parental Ca -15.6, OX1R antag-1 15.0, OX1R antag-2 -18.9, MPTP inh -0.4 and GPR7 antagonist -1.4.
For COc1cccc(C(c2nnnn2Cc2ccco2)N2CCN(c3cccc(C)c3C)CC2)c1OC (configuration not stated) the results were CHO parental Ca -18.6, OX1R antag-1 20.7, OX1R antag-2 -5.0, MPTP inh 2.8, GPR7 antagonist 22.5*, GPR7 antag conf 13.8 and MCHR1 antag 60.4*.
`COc1ccc(S(=O)(=O)N2CCC(Cc3ccccc3)CC2)cc1NC(C)=O` gave CHO parental Ca -2.1, OX1R antag-1 19.7, OX1R antag-2 -13.9, MPTP inh -0.6 and GPR7 antagonist -1.4.
Screening CC(=O)Nc1ccc(-c2ccnc3c2CC(C)(C(=O)Nc2cccc(C(C)=O)c2)O3)cc1 (configuration not stated) returned MPTP inh -2.5.
Screening Clc1ccccc1/C=C/c1ccnc2ccccc12 returned CHO parental Ca -38.6, OX1R antag-1 19.6, OX1R antag-2 -31.6, MPTP inh 0.1, GPR7 antagonist 7.1, GPR7 antag conf -5.6 and MCHR1 antag 13.3.
For S=C(NCCCc1cnc[nH]1)NCCCN(Cc1ccc(Cl)cc1)c1ccc(Br)cn1 the results were MPTP inh 0.4.
Cc1cc(C(=O)N2CCC(Cc3ccccc3)CC2)ccc1[N+](=O)[O-] was read as CHO parental Ca -12.5, OX1R antag-1 40.0, OX1R antag-2 -20.7, MPTP inh -0.8 and MCHR1 antag 21.2.
`COc1ccc(C(C(=O)NC2CCCC2)n2c(-c3cccs3)nc3ccccc32)cc1` (configuration not stated) gave MPTP inh 1.5.
For CCC(C)(C)NC(=O)C1CC(=O)N(CCc2ccc(F)cc2)C1 (configuration not stated) the results were CHO parental Ca -0.8, OX1R antag-1 14.0, OX1R antag-2 -0.7, MPTP inh 1.1 and GPR7 antagonist -6.2.

Screening data: PubChem, several laboratories
